Assay outcomes from PubChem BioAssay.
This is a sample that favours compounds with a hit; in the whole collection about 2.9% have one here.
SENP6 inh = SENP6 protease inhibition | Q9GZR1 | Recombinant SENP6 catalytic domain, aminoluciferin luminescence | inhibition, % at 10 µM | 330,000 compounds, 1.8% hits;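 active means inhibition above about 50% at the single tested dose, limit read from the data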;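 further: plate controls were DMSO wells with enzyme for no effect and DMSO wells lacking enzyme for full effect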
SENP8 block-1 = blocks the human protease SENP8. 330,000 compounds, 1.2% hits. Q96LD8. purified SENP8, Z-RLRGG-aminoluciferin cleavage, luminescence. inhibition, % at 10 µM. AID 2540; in the data active means inhibition above about 50%
Target sequence (Q96LD8 whole entry, looked up): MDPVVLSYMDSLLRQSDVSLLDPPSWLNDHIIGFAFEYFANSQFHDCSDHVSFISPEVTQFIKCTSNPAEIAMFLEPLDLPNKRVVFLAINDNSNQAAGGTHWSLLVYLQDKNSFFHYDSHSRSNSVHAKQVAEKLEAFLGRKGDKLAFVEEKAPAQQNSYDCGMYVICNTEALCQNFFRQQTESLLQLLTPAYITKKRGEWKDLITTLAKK
SENP1 FRET inh = inhibitors of human SENP1 SUMO protease catalytic domain | Q9P0U3 | recombinant SENP1 catalytic domain, CyPet-SUMO1-YPet FRET cleavage | 360,000 compounds, 0.21% hits | AID 624204 | inhibition, % at 10 µM;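 active means inhibition at least 30% at 10 µM, raw YFP signal under a set limit, fluorescence ratio 0.5 to 1.5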;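 further: 0% = enzyme with DMSO and 100% = no enzyme wells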
Target sequence (Q9P0U3 419-644 limits assumed): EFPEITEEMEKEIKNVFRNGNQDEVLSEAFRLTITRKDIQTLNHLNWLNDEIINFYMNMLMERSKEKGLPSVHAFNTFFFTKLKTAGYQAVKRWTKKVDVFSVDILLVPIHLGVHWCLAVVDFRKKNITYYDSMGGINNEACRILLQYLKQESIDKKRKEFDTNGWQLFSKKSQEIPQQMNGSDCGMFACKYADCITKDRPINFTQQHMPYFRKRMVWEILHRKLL
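Test system: recombinant human SENP1 catalytic domain, His6-tagged / Medium: pH 8 Tris buffer with EDTA, NaCl, BME, BSA, NP40, catalase / Also added: SUMO1 FRET substrate flanked by Cypet and Ypet, 25 nM / Times: 50 min reaction at room temperature / Signal: FRET, CFP and YFP emission / Control set: no-enzyme low control and enzyme-plus-DMSO high control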
Apaf1 inhib = human Apaf-1 inhibition | O14727 | reconstituted apoptosome caspase-3 activity, DEVD-Rh110 fluorescence | inhibition, % at 20 µM | 330,000 compounds, 0.71% hits; active means inhibition of at least 40% at 20 µM;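 further: plate controls were DMSO wells for no effect and DEVD-CHO caspase inhibitor wells for full effect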
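Material: biochemical Apaf-1 apoptosome reconstitution. Medium: Hepes buffer, pH 7.5. Also added: cytochrome c activation, bis-DEVD rhodamine 110 substrate. Timing: 30 min compound preincubation, 50 min activation, room temperature. Measured by: rhodamine 110 fluorescence at Ex 480/Em 540 nm.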
SENP7 block = blocks the human protease SENP7 | Q9BQF6 | recombinant SENP7, Z-RLRGG-aminoluciferin luminescence, 40 min | inhibition, % at 5 µM | 330,000 compounds, 1.5% hits | AID 434973;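 active means inhibition above about 50% at the single test dose, limit read from the data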;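 further: plate controls were DMSO with enzyme for no effect and no enzyme buffer wells for full effect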
SENP8 block-2 = SENP8 (human) protease inhibition; inhibition, % at 20 µM; Q96LD8; recombinant SENP8, Nedd8 substrate fluorescence; 360,000 compounds, 0.64% hits; in the data active means inhibition mostly above about 40%, no sharp cut-off; inactive means mostly below about 27%
SENP8 confirm = human SENP8 inhibition, confirmed | shares compounds with SENP7 block | AID 488912 | Recombinant SENP8, Z-RLRGG-aminoluciferin luminescence, 60 min | 6,200 compounds, 40% hits | inhibition, % at 12.5 µM;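 active means mean inhibition across replicates above about 50%, limit read from the data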
SENP6 confirm = confirmation of human SENP6 protease inhibitors; shares compounds with SENP7 block; recombinant SENP6, Z-RLRGG-aminoluciferin luminescence; inhibition, % at 12.5 µM; 6,200 compounds, 58% hits; AID 488915
SENP7 conf = confirmation of human SENP7 protease inhibitors. shares compounds with SENP7 block. recombinant SENP7, Z-RLRGG-aminoluciferin luminescence, 40 min. inhibition, % at 12.5 µM. 6,200 compounds, 69% hits. AID 488917
Casp3 SENP sel = inhibits human caspase-3 in SENP selectivity test; shares compounds with SENP7 block; purified caspase-3, Z-DEVD-aminoluciferin luminescence, 60 min; inhibition, % at 12.5 µM; 6,200 compounds, 60% hits; AID 488918;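 active means mean inhibition above about 50%, limit read from the data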;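 further: plate controls were enzyme with DMSO for no effect and wells without caspase-3 for full effect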
Target sequence (P42574 28-227 limits assumed): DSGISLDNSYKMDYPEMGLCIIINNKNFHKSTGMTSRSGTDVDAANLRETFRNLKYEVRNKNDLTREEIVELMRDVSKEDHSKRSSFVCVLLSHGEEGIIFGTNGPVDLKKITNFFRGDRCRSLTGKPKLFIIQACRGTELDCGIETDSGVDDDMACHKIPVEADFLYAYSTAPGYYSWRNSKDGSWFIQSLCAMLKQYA
Luc interf = counter-screen for SENP inhibitors: luminescence interference. inhibition, % at 12.5 µM. Pre-incubated SENP8/Z-RLRGG-aminoluciferin, luciferase luminescence interference. 6,200 compounds, 39% hits. shares compounds with SENP7 block. AID 488919;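 active means mean inhibition above about 50% when retested at one dose, limit read from the data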;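 further: plate controls were DMSO wells with completed reaction for no effect and substrate without enzyme for full effect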
* = called active by the depositor; i = inactive; x = no result given.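 How the source made its calls, unless noted: active means mean inhibition above about 50% in the one-dose retest (limit read from the data); inactive means the rest.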

SMILES	SENP6 inh	SENP8 block-1	SENP1 FRET inh	Apaf1 inhib	SENP7 block	SENP8 block-2	SENP8 confirm	SENP6 confirm	SENP7 conf	Casp3 SENP sel	Luc interf
O=C(NC(=S)Nc1ccc(N2CCCCC2)cc1)c1ccco1	14	-13	4	-3	-5	33	x	x	x	x	x
CC(=O)c1sc(NC(=O)c2c(F)cccc2F)nc1C	-12	-8	0	-12	2	8	x	x	x	x	x
OC(c1ccc(F)c(F)c1)c1nc(-c2cccc(F)c2)cs1 (centres undefined)	x	x	4	x	x	6	x	x	x	x	x
Cn1cccc1C(=O)c1ccc(Cl)cc1Cl	-4	-2	-1	2	-3	15	x	x	x	x	x
c1ccc(-n2nc3c(ccc4cnnc43)[nH]2)cc1	89*	74*	2	15	87*	-479	50*	83*	97*	71*	30
COC(=O)[C@]12CCCCC=C1N(Cc1ccccc1)C(=O)[C@H](CC(=O)N1CCSCC1)C2	x	x	1	x	x	15	x	x	x	x	x
CSc1ccccc1NC(=O)Nc1cccc(Cl)c1Cl	6	-1	-1	-1	1	5	x	x	x	x	x
Brc1ccc(-c2nc(-c3ccccc3)no2)o1	90*	85*	4	14	92*	10	-4	87*	99*	70*	28
O=C(Nc1ccccc1)Nc1ccc2c(c1)CCC2	84*	62*	0	18	80*	4	48	57*	91*	60*	81*
Cc1ccc2oc(-c3cccc(NC(=S)NC(=O)/C=C/c4ccco4)c3)nc2c1	57*	56*	2	3	18	-17	-24	-8	4	16	11
Clc1ccc(-n2nnc(-c3nccs3)n2)cc1Cl	82*	72*	1	17	82*	8	24	44	60*	68*	-5
Cc1ccc(-c2csc(NC(=O)/C=C/c3ccco3)c2C(=O)O)cc1	86*	89*	-26	10	72*	2	68*	97*	101*	96*	67*
Cc1ccccc1NC(=O)c1cccc(S(=O)(=O)Oc2ccc([N+](=O)[O-])cc2)c1	-8	9	3	-7	97*	6	4	2	-1	-1	-2
CC(C)CCN1C(=O)c2ccc(C(=O)Nc3ccc(O)cc3C(=O)O)cc2C1=O	-10	-3	7	16	-8	3	x	x	x	x	x
CN(C)/C=C/C(=O)c1ccc(F)cc1F	-16	-15	1	-2	-5	11	x	x	x	x	x
COCCNC(=O)c1cc2c(c(-c3cccc(C#CC(C)(C)O)c3)n1)[C@@H](CCO)N(S(=O)C(C)(C)C)C2 (some centres undefined)	x	x	-2	x	x	-24	x	x	x	x	x
Cc1cccc2c1-c1sc(C(=O)Nc3nccs3)cc1CO2	40	-1	-122	10	67*	-399	8	12	20	13	10
O=C1CSC2=NCN(c3ccc4c(c3)OCO4)CN12	-7	-7	1	2	-4	18	x	x	x	x	x
COc1cccc(CNc2cnc3ccccc3c2)c1O	60*	42	-7	0	38	-304	37	35	77*	34	61*
O=C(c1ccccc1)N1CCN(c2ccc([N+](=O)[O-])c(NCc3cccnc3)c2)CC1	-24	-6	3	11	-10	21	x	x	x	x	x
CN(C)c1ccc(NC(=O)Nc2cccc(Cl)c2)cc1	89*	80*	3	6	88*	17	76*	85*	99*	82*	66*
Cc1ccccc1-c1nc(-c2ccc(NC(=O)c3cccs3)cc2)no1	28	17	1	-7	51*	-25	15	17	48	46	41
COc1ccc(C(=O)N=c2sc3ccccc3n2C)cc1	1	69*	3	-6	77*	-433	15	23	24	17	9
O=C(Nc1ccccc1)O/N=C/c1ccccc1Cl	39	26	-1	-5	56*	14	60*	53*	77*	35	53*
C=CCn1c(NC(=O)c2ccc(Br)o2)c(S(=O)(=O)c2ccccc2)c2nc3ccccc3nc21	73*	42	-24	63*	2	-276	13	32	20	6	4
SMILES	SENP6 inh	SENP8 block-1	SENP1 FRET inh	Apaf1 inhib	SENP7 block	SENP8 block-2	SENP8 confirm	SENP6 confirm	SENP7 conf	Casp3 SENP sel	Luc interf
Oc1[nH]c2ccccc2c1N=Nc1cccc(Cl)c1	36	47	0	25	64*	24	-20	-2	14	8	-5
O=C(CNCc1cccs1)Nc1ccc(OC(F)(F)F)cc1	-21	-9	3	13	-7	15	x	x	x	x	x
C[C@@H]1CN([C@@H](C)CO)S(=O)(=O)c2ccc(Br)cc2O[C@@H]1CN(C)C(=O)NC1CCCCC1	x	x	1	x	x	-3	x	x	x	x	x
Cc1ccc(S(=O)(=O)N2CCCN(C(=O)c3ccc(-n4nccc4C)cc3)CC2)cc1	-8	2	4	9	-2	14	x	x	x	x	x
Cc1ccc(-c2nc(CS(=O)CC(=O)NCCN3CCCCC3C)c(C)o2)cc1 (centres undefined)	-19	-9	-6	-4	-5	11	x	x	x	x	x
CSc1nc2nc(-c3ccccc3)cc(=O)n2[nH]1	53*	11	0	3	9	19	27	22	64*	75*	50*
Cc1c2ccccc2nc2ccccc12	5	-1	-72	18	0	-431	x	x	x	x	x
O=C(COc1ccc(Cl)cc1)Nc1cccc(-c2ccc(N3CCOCC3)nn2)c1	54*	12	1	21	68*	-6	12	20	23	14	0
Cc1ccc(C(=O)Nc2nc3c(s2)CCCC3)o1	94*	82*	-1	10	93*	-54	11	90*	100*	93*	29
Clc1ccc(-c2nnc(-c3ccccc3)o2)c(Cl)c1	96*	90*	1	9	97*	-6	85*	87*	95*	88*	47
